Assay results as given in ChEMBL document CHEMBL4007508, “Discovery and Pre-Clinical Characterization of Third-Generation 4-H Heteroaryldihydropyrimidine (HAP) Analogues as Hepatitis B Virus (HBV) Capsid Inhibitors” (J Med Chem, 2017).
Calls of active or inactive are those of the source. No cut-off for these calls is given here.

Experiments:
[1] = Cmax in mouse at 3 mg/kg, po by LC-MS/MS analysis; type: ADME, organism-based; set-up: dose 3 mg/kg, route oral; conditions: in vivo
Method in brief: (§1)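 Single-dose mouse PK following standard procedures: IV 1 mg/kg and PO 3 mg/kg. Plasma CL, Vss, IV t1/2, PO Cmax, AUC(0−∞) in plasma (IV and PO) and liver (PO), and oral bioavailability F derived. Liver/plasma ratio uses the PO AUC(0−∞) values.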

[2] = AUC (0 to infinity) in mouse liver at 3 mg/kg, po by LC-MS/MS analysis; type: ADME, organism-based; set-up: dose 3 mg/kg, time infinity, route oral; method in brief: as §1
[3] = tested on: Salmonella typhimurium; test: Mutagenicity in Salmonella typhimurium by Ames test; type: toxicity; conditions: salmonella enterica subsp. enterica serovar typhimurium
[4] = Fraction unbound in human plasma at 1000 nM after 5 hrs by LC-MS/MS analysis; type: ADME, cell-free
[5] = Base ionization constant, pKa of the compound; type: physicochemical
[6] = Half life in mouse at 1 mg/kg, iv by LC-MS/MS analysis; type: ADME, organism-based; conditions: in vivo; method in brief: as §1
[7] = target: T1, Cytochrome P450 1A2 (Homo sapiens, UniProt P05177); test: Inhibition of CYP1A2 (unknown origin); type: ADME
T1 sequence (P05177 whole entry): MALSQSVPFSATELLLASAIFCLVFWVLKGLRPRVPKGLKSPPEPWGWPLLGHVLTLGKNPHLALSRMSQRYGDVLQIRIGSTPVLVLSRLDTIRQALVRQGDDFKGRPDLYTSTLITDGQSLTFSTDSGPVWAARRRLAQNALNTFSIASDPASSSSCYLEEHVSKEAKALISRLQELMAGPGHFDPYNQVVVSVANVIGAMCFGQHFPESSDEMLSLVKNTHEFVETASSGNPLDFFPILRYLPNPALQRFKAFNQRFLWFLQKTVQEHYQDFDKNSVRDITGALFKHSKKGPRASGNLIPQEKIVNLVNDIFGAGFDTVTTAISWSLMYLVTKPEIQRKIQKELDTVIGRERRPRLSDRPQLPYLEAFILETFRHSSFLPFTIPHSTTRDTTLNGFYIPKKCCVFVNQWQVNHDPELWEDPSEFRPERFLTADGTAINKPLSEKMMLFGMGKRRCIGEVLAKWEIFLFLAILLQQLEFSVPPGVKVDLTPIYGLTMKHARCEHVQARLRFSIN
Method in brief: (§2)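 CYP inhibition IC50 measured in a panel of five enzymes: CYP3A4, 2D6, 2C9, 2C19 and 1A2.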

[8] = target: T2, Cytochrome P450 3A4 (Homo sapiens, UniProt P08684); test: Time dependent inhibition of CYP3A4 (unknown origin); type: ADME
T2 sequence (P08684 whole entry): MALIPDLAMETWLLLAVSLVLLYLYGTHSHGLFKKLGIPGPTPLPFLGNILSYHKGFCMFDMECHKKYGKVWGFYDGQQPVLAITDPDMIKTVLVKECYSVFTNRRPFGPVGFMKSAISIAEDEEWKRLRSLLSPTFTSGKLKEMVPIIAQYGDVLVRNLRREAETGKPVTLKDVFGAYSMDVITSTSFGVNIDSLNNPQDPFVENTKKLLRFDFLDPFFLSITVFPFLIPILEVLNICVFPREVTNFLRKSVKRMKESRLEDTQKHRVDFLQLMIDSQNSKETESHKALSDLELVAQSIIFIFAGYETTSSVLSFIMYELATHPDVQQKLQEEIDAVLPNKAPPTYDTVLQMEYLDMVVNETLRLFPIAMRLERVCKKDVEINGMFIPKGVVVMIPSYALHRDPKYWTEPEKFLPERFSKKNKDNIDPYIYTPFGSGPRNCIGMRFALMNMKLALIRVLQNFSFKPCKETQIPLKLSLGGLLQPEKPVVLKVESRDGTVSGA

[9] = Volume of distribution at steady state in mouse at 1 mg/kg, iv by LC-MS/MS analysis; type: ADME, organism-based; conditions: in vivo, read-out: Vdss; method in brief: as §1
[10] = Apparent partition coefficient, log D of the compound at pH 7.4; type: physicochemical; conditions: octanol/water
[11] = Cytotoxicity against HBV infected human HepDE19 cells assessed as decrease in cell viability after 5 days by CCK8 assay; type: cell-based
Method in brief: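 Tetracycline-inducible HBV HepDE19 cells seeded 5 × 10^3/well and treated with compounds. After 5 days, viability read by CCK-8 (2 h, 37 °C; absorbance 450 and 630 nm).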

[12] = Acid ionization constant, pKa of the compound; type: physicochemical
[13] = AUC (0 to infinity) in mouse plasma at 3 mg/kg, po by LC-MS/MS analysis; type: ADME, organism-based; set-up: dose 3 mg/kg, route oral, time infinity; method in brief: as §1
[14] = target: Cytochrome P450 2C19 (Homo sapiens, UniProt P33261); test: Inhibition of CYP2C19 (unknown origin); type: ADME; method in brief: as §2
Sequence of Cytochrome P450 2C19 (P33261 whole entry): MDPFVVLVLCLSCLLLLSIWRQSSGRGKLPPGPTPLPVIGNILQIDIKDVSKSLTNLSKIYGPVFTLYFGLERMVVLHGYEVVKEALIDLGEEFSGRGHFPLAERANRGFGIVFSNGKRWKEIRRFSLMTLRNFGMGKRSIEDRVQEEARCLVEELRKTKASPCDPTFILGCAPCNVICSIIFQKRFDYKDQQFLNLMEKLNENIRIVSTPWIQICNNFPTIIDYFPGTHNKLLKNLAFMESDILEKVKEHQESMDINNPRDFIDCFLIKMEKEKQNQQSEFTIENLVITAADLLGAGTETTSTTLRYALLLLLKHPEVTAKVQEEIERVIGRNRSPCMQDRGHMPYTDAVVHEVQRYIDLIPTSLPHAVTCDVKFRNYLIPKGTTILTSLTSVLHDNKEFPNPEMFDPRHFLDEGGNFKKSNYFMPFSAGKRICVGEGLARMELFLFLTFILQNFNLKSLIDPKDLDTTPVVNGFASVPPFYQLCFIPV

[15] = target: T2, Cytochrome P450 3A4; test: Inhibition of CYP3A4 (unknown origin); type: ADME; method in brief: as §2
[16] = target: hERG (KCNH2) (Homo sapiens, UniProt Q12809); test: (§3) Inhibition of human ERG
Sequence of hERG (KCNH2) (Q12809 whole entry): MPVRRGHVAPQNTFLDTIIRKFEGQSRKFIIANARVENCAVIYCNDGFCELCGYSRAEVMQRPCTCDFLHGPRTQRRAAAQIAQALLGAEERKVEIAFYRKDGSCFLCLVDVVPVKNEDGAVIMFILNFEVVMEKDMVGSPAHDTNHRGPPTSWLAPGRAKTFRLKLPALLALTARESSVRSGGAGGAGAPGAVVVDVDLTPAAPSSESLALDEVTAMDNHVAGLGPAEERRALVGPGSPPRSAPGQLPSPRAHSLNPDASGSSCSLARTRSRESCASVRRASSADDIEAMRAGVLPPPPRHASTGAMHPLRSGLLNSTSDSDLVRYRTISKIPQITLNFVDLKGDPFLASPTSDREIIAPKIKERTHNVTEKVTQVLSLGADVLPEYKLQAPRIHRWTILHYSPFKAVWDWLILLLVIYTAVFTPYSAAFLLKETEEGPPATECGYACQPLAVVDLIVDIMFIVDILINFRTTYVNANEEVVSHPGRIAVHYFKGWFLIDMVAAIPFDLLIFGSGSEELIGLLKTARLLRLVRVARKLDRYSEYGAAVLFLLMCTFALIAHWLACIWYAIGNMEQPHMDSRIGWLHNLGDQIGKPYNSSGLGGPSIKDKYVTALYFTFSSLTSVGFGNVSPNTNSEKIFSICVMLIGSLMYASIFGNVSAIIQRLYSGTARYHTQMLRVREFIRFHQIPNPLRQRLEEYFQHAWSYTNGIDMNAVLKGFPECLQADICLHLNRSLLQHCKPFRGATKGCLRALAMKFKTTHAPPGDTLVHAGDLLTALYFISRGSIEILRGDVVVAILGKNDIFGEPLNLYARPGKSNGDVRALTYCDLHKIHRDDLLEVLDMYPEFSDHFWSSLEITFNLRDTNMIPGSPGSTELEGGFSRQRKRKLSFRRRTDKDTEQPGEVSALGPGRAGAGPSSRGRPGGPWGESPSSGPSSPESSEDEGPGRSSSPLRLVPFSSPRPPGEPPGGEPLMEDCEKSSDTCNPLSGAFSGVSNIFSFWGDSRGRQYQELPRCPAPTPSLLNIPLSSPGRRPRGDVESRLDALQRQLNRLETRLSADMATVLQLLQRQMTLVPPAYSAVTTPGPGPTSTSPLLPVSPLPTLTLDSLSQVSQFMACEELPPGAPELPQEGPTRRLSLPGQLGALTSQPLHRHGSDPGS

[17] = target: Voltage-gated inwardly rectifying potassium channel KCNH2 (Homo sapiens, UniProt Q12809); test: as §3
Sequence of Voltage-gated inwardly rectifying potassium channel KCNH2 (Q12809 whole entry): as above

[18] = Solubility of compound in phosphate buffer at pH 6.5 after one night incubation by HPLC-UV method; type: physicochemical
[19] = Fraction unbound in mouse plasma at 1000 nM after 5 hrs by LC-MS/MS analysis; type: ADME, cell-free
[20] = target: Cytochrome P450 2C9 (Homo sapiens, UniProt P11712); test: Inhibition of CYP2C9 (unknown origin); type: ADME; method in brief: as §2
Sequence of Cytochrome P450 2C9 (P11712 whole entry): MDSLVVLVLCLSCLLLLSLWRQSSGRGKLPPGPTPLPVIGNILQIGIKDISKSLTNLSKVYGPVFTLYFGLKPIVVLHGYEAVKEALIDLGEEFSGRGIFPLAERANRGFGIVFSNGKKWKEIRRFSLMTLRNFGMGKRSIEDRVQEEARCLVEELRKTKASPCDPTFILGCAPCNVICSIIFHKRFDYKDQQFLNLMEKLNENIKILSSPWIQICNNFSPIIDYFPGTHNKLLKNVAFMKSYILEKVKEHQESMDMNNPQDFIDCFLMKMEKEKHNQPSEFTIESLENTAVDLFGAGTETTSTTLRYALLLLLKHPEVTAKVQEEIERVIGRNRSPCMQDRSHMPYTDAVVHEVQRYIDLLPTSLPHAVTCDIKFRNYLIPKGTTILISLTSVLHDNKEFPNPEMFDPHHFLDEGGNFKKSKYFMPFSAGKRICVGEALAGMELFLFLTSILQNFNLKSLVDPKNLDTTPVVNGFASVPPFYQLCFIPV

[21] = Ratio of AUC (0 to infinity) in mouse liver at 3 mg/kg, po to AUC (0 to infinity) in mouse plasma at 3 mg/kg, po by LC-MS/MS analysis; type: ADME, organism-based; conditions: liver and plasma, read-out: Ratio AUC; method in brief: as §1
[22] = tested on: Hepatocyte; test: Induction of CYP3A4 mRNA expression in human primary hepatocyte after 24 hrs by real-time PCR relative to rifampicin; type: ADME, cell-based; set-up: concentration or dose not given beside the values; conditions: hepatocytes
Method in brief: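 CYP3A4 mRNA levels measured in primary human hepatocytes and expressed relative to the positive control rifampicin at 10 μM.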

[23] = target: Cytochrome P450 2D6 (Homo sapiens, UniProt P10635); test: Inhibition of CYP2D6 (unknown origin); type: ADME; method in brief: as §2
Sequence of Cytochrome P450 2D6 (P10635 whole entry): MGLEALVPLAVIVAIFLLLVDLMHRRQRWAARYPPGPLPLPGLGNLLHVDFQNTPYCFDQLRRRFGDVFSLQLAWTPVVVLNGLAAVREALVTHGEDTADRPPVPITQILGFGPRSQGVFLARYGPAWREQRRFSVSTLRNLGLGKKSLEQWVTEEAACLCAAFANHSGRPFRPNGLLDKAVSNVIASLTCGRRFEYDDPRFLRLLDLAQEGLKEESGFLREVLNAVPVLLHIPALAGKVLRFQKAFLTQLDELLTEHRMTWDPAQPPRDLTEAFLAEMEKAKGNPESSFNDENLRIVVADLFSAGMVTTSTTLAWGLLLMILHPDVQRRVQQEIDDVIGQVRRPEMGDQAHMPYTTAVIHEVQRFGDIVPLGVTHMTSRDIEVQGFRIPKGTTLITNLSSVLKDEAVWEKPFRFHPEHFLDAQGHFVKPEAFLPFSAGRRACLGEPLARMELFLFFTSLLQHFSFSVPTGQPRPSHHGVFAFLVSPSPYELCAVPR

[24] = Permeability of the compound at 150 uM after 18 hrs by PAMPA; type: physicochemical; conditions: read-out: permeability
[25] = Selectivity index, ratio of CC50 for HBV infected human HepDE19 cells to EC50 for HBV infected in human HepG2(2.2.15) cells
Method in brief: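 Selectivity index calculated as CC50 (HepDE19, CCK-8 viability after 5 days) divided by EC50 (HBV DNA reduction in HepG2.2.15 cells, qPCR).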

[26] = tested on: Hepatitis B virus; test: Antiviral activity against HBV infected in human HepG2(2.2.15) cells assessed as decrease in HBV genome replication after 5 days by qPCR method; type: functional, cell-based; conditions: HepG2 2.2.15, 120 h
Method in brief: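 HepG2.2.15 cells (stable HBV genome, Hep G2-derived; DMEM-F12, 10% FBS, penicillin/streptomycin, 0.5 mg/mL G418) seeded 3 × 10^4/well, incubated overnight at 37 °C. Compounds serially half-log diluted in DMSO, then in medium; final DMSO 0.5%. HBV DNA extracted and quantified by qPCR.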

[27] = tested on: Hepatitis B virus; test: Antiviral activity against HBV infected in hydrodynamic injection BALB/c mouse model assessed as reduction of viral DNA copy numbers in liver at 3 to 12.5 mg/kg, po bid after 5 days by real-time PCR method; type: functional, organism-based
Method in brief: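 Female BALB/c mice hydrodynamically injected via tail vein with replication-competent HBV DNA plasmid. From 20 h post-injection, dosed orally for 5 days: 3 or 12.5 mg/kg twice daily, with vehicle and entecavir 0.1 mg/kg once daily as controls. Liver HBV DNA copies measured by real-time qPCR; six mice per group, SEM.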

[28] = Glutathione reactivity assessed as adduct formation of the compound
[29] = Oral bioavailability in mouse at 3 mg/kg, by LC-MS/MS analysis; type: ADME, organism-based; conditions: in vivo; method in brief: as §1
[30] = AUC (0 to infinity) in mouse at 1 mg/kg, iv by LC-MS/MS analysis; type: ADME, organism-based; set-up: dose 1 mg/kg, time infinity, route intravenous; conditions: in vivo; method in brief: as §1
[31] = Plasma clearance in mouse at 1 mg/kg, iv by LC-MS/MS analysis; type: ADME, organism-based; method in brief: as §1

Q: Which results are given for `COC(=O)C1=C(CN2CCOC[C@H]2C(=O)O)N=C(c2nccs2)N[C@H]1c1ccc(F)cc1Cl`?
A: Cmax [1]: 413 ng/mL; AUC(0-inf) [2]: 11800 ng·h/mL; Activity [3]: Non-Toxic; fraction unbound at 5 h, 1 µM [4]: 0.057; pKa [5]: 5.8; half-life [6]: 1.5 h; IC50 [7]: > 50 µM; TDI [8]: Not Active; Vd [9]: 2.5 L/kg; logD [10]: 0.06; CC50 at 120 h [11]: > 100 µM; pKa [12]: 1.8; AUC(0-inf) [13]: 962 ng·h/mL; IC50 [14]: > 50 µM; IC50 [15]: > 50 µM; IC20 [16]: > 10 µM; inhibition (INH) [17]: Not Active; solubility [18]: > 666 µg/mL; fraction unbound at 5 h, 1 µM [19]: 0.074; IC50 [20]: > 50 µM; Kp [21]: 12.3; Activity [22]: 111%; IC50 [23]: > 50 µM; Papp at 18 h, 150 µM [24]: 1.4 ×10⁻⁶ cm/s

Q: With `COC(=O)C1=C(CN2CCOC[C@H]2C(=O)O)NC(c2nc(C(F)(F)F)cs2)=N[C@H]1c1ccc(F)cc1Cl` as the compound, how does the “Ratio CC50/EC50” value [25] read?
A: >33333

Q: What about the CC50 at 120 h [11] of the same compound?
A: > 100 µM

Q: And the EC50 [26]?
A: 0.003 µM

Q: What about the Activity [22] of the same compound?
A: 72%

Q: For `COC(=O)C1=C(CN2CCOC[C@H]2C(=O)O)NC(c2nccs2)=N[C@H]1c1ccc(F)cc1Cl`, which Activity [27] is on record?
A: Active

Q: What about the Stability [28] of the same compound?
A: Stable

Q: Which results are given for `COC(=O)C1=C(CN2CCO[C@H](C)[C@H]2C(=O)O)NC(c2nccs2)=N[C@H]1c1ccc(F)cc1Cl`?
A: CC50 at 120 h [11]: > 100 µM; solubility [18]: > 667 µg/mL; EC50 [26]: 0.007 µM; Activity [22]: 81%

Q: Which results are given for `COC(=O)C1=C(CN2CCOC[C@H]2C(=O)O)NC(c2nccs2)=N[C@H]1c1ccc(F)c(F)c1C`?
A: bioavailability [29]: 30%; Cmax [1]: 283 ng/mL; AUC(0-inf) [2]: 9210 ng·h/mL; fraction unbound at 5 h, 1 µM [4]: 0.054; AUC(0-inf) [30]: 379 ng·h/mL; pKa [5]: 5.7; half-life [6]: 1.4 h; Vd [9]: 1.9 L/kg; logD [10]: 0.44; Ratio CC50/EC50 [25]: >50000; CC50 at 120 h [11]: > 100 µM; pKa [12]: < 2.5; AUC(0-inf) [13]: 344 ng·h/mL; clearance [31]: 44 mL/min/kg; solubility [18]: > 604 µg/mL; EC50 [26]: 0.002 µM; fraction unbound at 5 h, 1 µM [19]: 0.062; Kp [21]: 27; Activity [22]: 56%; Papp at 18 h, 150 µM [24]: 2.7 ×10⁻⁶ cm/s

Q: With `CCOC(=O)C1=C(CN2CCOC[C@H]2C(=O)O)NC(c2nccs2)=N[C@H]1c1cccc(F)c1Cl` as the compound, how does the bioavailability [29] read?
A: 82%

Q: And the Cmax [1]?
A: 783 ng/mL

Q: What about the AUC(0-inf) [2] of the same compound?
A: 2000 ng·h/mL

Q: And the fraction unbound at 5 h, 1 µM [4]?
A: 0.02

Q: And the AUC(0-inf) [30]?
A: 253 ng·h/mL

Q: And the pKa [5]?
A: 5.7

Q: And the half-life [6]?
A: 3 h

Q: What about the Vd [9] of the same compound?
A: 4.1 L/kg

Q: What about the logD [10] of the same compound?
A: 0.42

Q: And the “Ratio CC50/EC50” value [25]?
A: 125000

Q: What about the CC50 at 120 h [11] of the same compound?
A: > 100 µM

Q: And the pKa [12]?
A: 1.8

Q: What about the AUC(0-inf) [13] of the same compound?
A: 624 ng·h/mL

Q: What about the clearance [31] of the same compound?
A: 66 mL/min/kg

Q: What about the solubility [18] of the same compound?
A: > 679 µg/mL

Q: And the EC50 [26]?
A: 0.0008 µM

Q: And the fraction unbound at 5 h, 1 µM [19]?
A: 0.022

Q: And the Kp [21]?
A: 3.2

Q: What about the Activity [22] of the same compound?
A: 144%

Q: And the Papp at 18 h, 150 µM [24]?
A: 3.3 ×10⁻⁶ cm/s

Q: What does the source list for `CCOC(=O)C1=C(CN2CCOC[C@H]2C(=O)O)NC(c2nccs2)=N[C@H]1c1ccc(F)cc1Cl`?
A: CC50 at 120 h [11]: > 100 µM; EC50 [26]: 0.002 µM; Activity [22]: 183%
